Assay results taken from ChEMBL document CHEMBL4382232, “Grayanane Diterpenoid Glucosides from the Leaves of Rhododendron micranthum and Their Bioactivities Evaluation” (2018).
Calls of active or inactive are those of the source. The calls are words filed in the database; no cut-off is given here.

Tests used:
Mus musculus [1] = experiment: Antinociceptive activity in Kunming mouse model of acetic-acid-induced writhing assessed as inhibition of writhing numbers at 0.2 mg/kg measured for 30 mins relative to control; format: functional; conditions: 0.5 h
In short: (§1)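 Acetic-acid-induced writhing model in Kunming mice (10 per group); doses 0.2, 1.0 and 5.0 mg/kg; vehicle-treated and morphine positive-control groups; inhibition of writhing relative to vehicle; mean ± SEM; one-way ANOVA with Bonferroni test. Animal work approved by institutional ethics committee.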

[2] = molecular target: T1, Tyrosine-protein phosphatase non-receptor type 1 (Homo sapiens) (UniProt P18031); experiment: Inhibition of recombinant human PTP1B at 40 uM using pNPP as substrate preincubated for 10 mins followed by substrate addition and measured after 30 mins at 5 mins time interval for 30 mins
T1 sequence (whole entry): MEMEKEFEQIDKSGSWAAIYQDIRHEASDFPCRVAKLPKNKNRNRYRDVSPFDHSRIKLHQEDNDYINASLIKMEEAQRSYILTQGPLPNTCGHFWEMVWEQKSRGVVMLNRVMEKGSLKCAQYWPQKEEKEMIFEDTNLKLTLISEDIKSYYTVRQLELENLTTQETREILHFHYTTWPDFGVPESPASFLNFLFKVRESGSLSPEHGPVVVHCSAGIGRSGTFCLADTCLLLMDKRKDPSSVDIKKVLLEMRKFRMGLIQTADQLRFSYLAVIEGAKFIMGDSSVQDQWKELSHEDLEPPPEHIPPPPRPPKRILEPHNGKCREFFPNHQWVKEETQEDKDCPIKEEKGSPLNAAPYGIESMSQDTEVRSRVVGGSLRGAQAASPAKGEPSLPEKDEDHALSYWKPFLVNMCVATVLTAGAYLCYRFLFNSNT

Mus musculus [3] = experiment: Antinociceptive activity in Kunming mouse model of acetic-acid-induced writhing assessed as inhibition of writhing numbers at 1 mg/kg measured for 30 mins relative to control; format: functional; conditions: 0.5 h; in short: as §1
SMMC-7721 = experiment: Cytotoxicity against human SMMC7721 cells at 40 uM after 48 hrs by MTT assay; format: functional, cell-based
Mus musculus [4] = experiment: Antinociceptive activity in Kunming mouse model of acetic-acid-induced writhing assessed as inhibition of writhing numbers at 5 mg/kg measured for 30 mins relative to control; format: functional; conditions: 0.5 h; in short: as §1
SW480 = experiment: Cytotoxicity against human SW480 cells at 40 uM after 48 hrs by MTT assay; format: functional, cell-based
MCF7 = experiment: Cytotoxicity against human MCF7 cells at 40 uM after 48 hrs by MTT assay; format: functional, cell-based
HL-60 = experiment: Cytotoxicity against human HL60 cells at 40 uM after 48 hrs by MTT assay; format: functional, cell-based
RAW264.7 = experiment: Anti-inflammatory activity in mouse RAW264.7 cells assessed as inhibition of LPS-induced NO production at 40 uM; format: functional, cell-based
A549 = experiment: Cytotoxicity against human A549 cells at 40 uM after 48 hrs by MTT assay; format: functional, cell-based

In the case of `C=C1[C@H]2C[C@H](O[C@@H]3O[C@H](CO)[C@@H](O)[C@H](O)[C@H]3O)C(C)(C)[C@]2(O)CC[C@@]23C[C@@H](CC[C@@H]12)[C@](C)(O)C3`, the inhibition in vivo at 0.2 mg/kg (Mus musculus [1]) is reported as 46.1%, the inhibition [2] is reported as “inactive” and the inhibition in vivo at 1 mg/kg (Mus musculus [3]) is reported as 58.7%. For the same molecule, the Activity (SMMC-7721) was “inactive”, the inhibition in vivo at 5 mg/kg (Mus musculus [4]) was 82.3% and the Activity (SW480) was “inactive”. The Activity (MCF7) was “inactive”, the Activity (HL-60) was “inactive” and the inhibition (RAW264.7) was “inactive”. The Activity (A549) was “inactive”.
